Test results reported in ChEMBL document CHEMBL3779826, “Converting maslinic acid into an effective inhibitor of acylcholinesterases” (Eur J Med Chem, 2015).

Key:
[1] = target: Cholinesterase (Equus caballus, UniProt P81908); assay: Inhibition of equine serum BChE using butyrylthiocholine iodide as substrate preincubated for 20mins before the addition of substrate by Ellman's method
[2] = target: Acetylcholinesterase (Electrophorus electricus) (UniProt O42275); assay: Mixed type inhibition of Electrophorus electricus AChE by Lineweaver-Burk plot analysis
Sequence of Acetylcholinesterase (Electrophorus electricus) (O42275 24-633 limits assumed): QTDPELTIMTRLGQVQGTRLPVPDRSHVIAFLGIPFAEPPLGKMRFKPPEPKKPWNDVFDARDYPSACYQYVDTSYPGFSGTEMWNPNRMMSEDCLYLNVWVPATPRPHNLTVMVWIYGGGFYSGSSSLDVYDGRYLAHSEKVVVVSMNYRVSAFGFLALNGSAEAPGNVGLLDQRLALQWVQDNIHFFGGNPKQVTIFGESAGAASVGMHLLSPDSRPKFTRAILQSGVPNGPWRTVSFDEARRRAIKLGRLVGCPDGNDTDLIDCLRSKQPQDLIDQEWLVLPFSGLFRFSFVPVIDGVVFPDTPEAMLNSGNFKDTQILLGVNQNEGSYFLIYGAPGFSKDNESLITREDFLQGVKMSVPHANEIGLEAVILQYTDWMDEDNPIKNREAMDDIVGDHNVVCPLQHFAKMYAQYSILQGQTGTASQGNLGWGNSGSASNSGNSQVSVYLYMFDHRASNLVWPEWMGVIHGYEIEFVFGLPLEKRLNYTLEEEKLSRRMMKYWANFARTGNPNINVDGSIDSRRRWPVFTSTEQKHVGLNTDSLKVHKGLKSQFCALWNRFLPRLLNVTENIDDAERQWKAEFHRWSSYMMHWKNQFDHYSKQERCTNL
Outline: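 Ellman kinetics at 30 °C in pH 8.0 Tris-HCl with DTNB. Enzyme plus inhibitor (3 concentrations and a water blank) was preincubated for 20 min, then ATChI was added at 0.9375, 0.625, 0.325 or 0.1875 mM. A415 was read every minute for 30 min, in triplicate. Mode, Ki and Ki' came from Lineweaver-Burk, Dixon and Cornish-Bowden plots.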

[3] = target: Acetylcholinesterase (Electrophorus electricus, UniProt O42275); assay: Inhibition of Electrophorus electricus AChE using acetylthiocholine iodide as substrate preincubated for 20mins before the addition of substrate by Ellman's method
Sequence of Acetylcholinesterase (O42275 whole entry): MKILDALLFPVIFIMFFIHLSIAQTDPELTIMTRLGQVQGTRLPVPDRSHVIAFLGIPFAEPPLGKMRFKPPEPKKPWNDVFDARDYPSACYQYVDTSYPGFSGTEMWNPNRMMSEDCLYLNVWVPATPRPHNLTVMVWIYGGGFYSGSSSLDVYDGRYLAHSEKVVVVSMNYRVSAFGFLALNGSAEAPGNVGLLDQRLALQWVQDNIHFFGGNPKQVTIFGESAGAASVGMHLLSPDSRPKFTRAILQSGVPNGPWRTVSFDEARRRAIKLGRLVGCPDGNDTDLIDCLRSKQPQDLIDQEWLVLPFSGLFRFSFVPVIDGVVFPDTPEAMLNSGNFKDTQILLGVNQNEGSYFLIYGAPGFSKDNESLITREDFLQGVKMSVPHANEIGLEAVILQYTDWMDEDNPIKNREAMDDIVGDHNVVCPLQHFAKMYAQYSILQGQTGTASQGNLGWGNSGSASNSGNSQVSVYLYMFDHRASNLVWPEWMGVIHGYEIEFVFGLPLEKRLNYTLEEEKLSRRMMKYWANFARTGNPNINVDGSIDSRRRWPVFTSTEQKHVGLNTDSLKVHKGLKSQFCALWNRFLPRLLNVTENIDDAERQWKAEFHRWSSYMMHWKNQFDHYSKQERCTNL

Sequence of Cholinesterase (P81908 whole entry): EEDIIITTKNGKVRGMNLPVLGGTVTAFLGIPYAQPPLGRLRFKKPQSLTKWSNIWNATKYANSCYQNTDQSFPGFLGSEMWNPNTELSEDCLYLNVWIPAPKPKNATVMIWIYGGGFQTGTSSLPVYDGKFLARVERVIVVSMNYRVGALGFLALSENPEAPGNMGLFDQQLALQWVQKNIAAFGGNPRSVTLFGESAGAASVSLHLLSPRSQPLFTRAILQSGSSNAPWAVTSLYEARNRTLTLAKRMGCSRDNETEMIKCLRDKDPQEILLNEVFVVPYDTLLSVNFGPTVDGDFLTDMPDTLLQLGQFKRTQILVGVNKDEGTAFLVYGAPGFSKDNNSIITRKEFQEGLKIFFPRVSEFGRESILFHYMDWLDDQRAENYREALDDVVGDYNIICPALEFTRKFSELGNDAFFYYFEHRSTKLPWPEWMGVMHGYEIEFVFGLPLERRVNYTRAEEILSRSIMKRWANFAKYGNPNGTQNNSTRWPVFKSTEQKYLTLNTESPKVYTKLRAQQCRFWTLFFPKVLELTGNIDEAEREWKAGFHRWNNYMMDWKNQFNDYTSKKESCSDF

| Structure (SMILES) | Ki ([1]; read-out: Ki) [µM] | Kiuc [2] [µM] | IC50 [3] [µM] | Ki ([3]; read-out: Ki) [µM] | Ki [1] | Ki [3] | IC50 [1] [µM] |
| --- | --- | --- | --- | --- | --- | --- | --- |
| CC1(C)CC[C@]2(C(=O)OCC3CCCCC3)CC[C@]3(C)C(=CC[C@@H]4[C@@]5(C)C[C@@H](O)[C@H](O)C(C)(C)[C@@H]5CC[C@]43C)[C@@H]2C1 | > 14 | 2.67 | 3.87 | 10 | – | – | – |
| CC1(C)CC[C@]2(C(=O)OCCCCl)CC[C@]3(C)C(=CC[C@@H]4[C@@]5(C)C[C@@H](O)[C@H](O)C(C)(C)[C@@H]5CC[C@]43C)[C@@H]2C1 | > 6 | 3.45 | 4.07 | 8.76 | – | – | – |
| CC1(C)CC[C@@]2(C(=O)OCc3ccc([N+](=O)[O-])cc3)CC[C@@]3(C)C(=CC[C@H]4[C@]5(C)C[C@H](O)[C@@H](O)C(C)(C)[C@H]5CC[C@@]43C)[C@H]2C1 (single isomer, unassigned) | > 4 | 7.22 | 7.41 | 6.14 | – | – | – |
| CC(=O)O[C@H]1C[C@]2(C)[C@H]3CC=C4[C@@H]5CC(C)(C)CC[C@]5(C(=O)NCc5ccccc5)CC[C@@]4(C)[C@]3(C)CC[C@H]2C(C)(C)[C@H]1OC(C)=O | – | – | – | > 10 | – | – | – |
| CC1(C)CC[C@]2(C(=O)NCc3ccccc3)CC[C@]3(C)C(=CC[C@@H]4[C@@]5(C)C[C@H](OC(=O)CCl)[C@H](OC(=O)CCl)C(C)(C)[C@@H]5CC[C@]43C)[C@@H]2C1 | – | – | 15.3 | 6.25 | – | – | – |
| CC(=O)O[C@@H]1C[C@]2(C)[C@H]3CC=C4[C@@H]5CC(C)(C)CC[C@]5(C(N)=O)CC[C@@]4(C)[C@]3(C)CC[C@H]2C(C)(C)[C@H]1OC(C)=O | > 20 | – | – | > 20 | – | – | – |
| CC1(C)CC[C@]2(C(=O)O)CC[C@]3(C)C(=CC[C@@H]4[C@@]5(C)C[C@H](OC(=O)CCl)[C@H](OC(=O)CCl)C(C)(C)[C@@H]5CC[C@]43C)[C@@H]2C1 | – | 9.36 | 6.6 | 6.85 | – | – | – |
| C=CCNC(=O)[C@]12CCC(C)(C)C[C@H]1C1=CC[C@@H]3[C@@]4(C)C[C@@H](OC(C)=O)[C@H](OC(C)=O)C(C)(C)[C@@H]4CC[C@@]3(C)[C@]1(C)CC2 | > 20 | – | – | > 20 | – | – | – |
| CC(=O)O[C@H]1C[C@]2(C)[C@H]3CC=C4[C@@H]5CC(C)(C)CC[C@]5(C(=O)O)CC[C@@]4(C)[C@]3(C)CC[C@H]2C(C)(C)[C@H]1OC(C)=O | > 20 | – | – | > 20 | – | – | – |
| CCCCCCCCCCCCCCCCCCOC(=O)[C@]12CCC(C)(C)C[C@H]1C1=CC[C@@H]3[C@@]4(C)C[C@@H](O)[C@H](O)C(C)(C)[C@@H]4CC[C@@]3(C)[C@]1(C)CC2 | – | – | – | – | ND(Insoluble) | ND(Insoluble) | – |
| CC1(C)CC[C@]2(C(=O)NCc3ccccc3)CC[C@]3(C)C(=CC[C@@H]4[C@@]5(C)C[C@@H](O)[C@H](O)C(C)(C)[C@@H]5CC[C@]43C)[C@@H]2C1 | – | – | – | > 10 | – | – | – |
| CCCCCCCCCCCCOC(=O)[C@]12CCC(C)(C)C[C@H]1C1=CC[C@@H]3[C@@]4(C)C[C@@H](O)[C@H](O)C(C)(C)[C@@H]4CC[C@@]3(C)[C@]1(C)CC2 | – | – | – | – | ND(Insoluble) | ND(Insoluble) | – |
| CC1(C)CC[C@]2(C(=O)OCCC#CCl)CC[C@]3(C)C(=CC[C@@H]4[C@@]5(C)C[C@@H](O)[C@H](O)C(C)(C)[C@@H]5CC[C@]43C)[C@@H]2C1 | > 6 | 14.8 | 6.57 | 5.71 | – | – | – |
| CCOC(=O)[C@]12CCC(C)(C)C[C@H]1C1=CC[C@@H]3[C@@]4(C)C[C@@H](O)[C@H](O)C(C)(C)[C@@H]4CC[C@@]3(C)[C@]1(C)CC2 | > 14 | 4.67 | 4.68 | 3.49 | – | – | – |
| C=CCNC(=O)[C@]12CCC(C)(C)C[C@H]1C1=CC[C@@H]3[C@@]4(C)C[C@@H](O)[C@H](O)C(C)(C)[C@@H]4CC[C@@]3(C)[C@]1(C)CC2 | > 20 | – | – | > 20 | – | – | – |
| COC(=O)[C@]12CCC(C)(C)C[C@H]1C1=CC[C@@H]3[C@@]4(C)C[C@@H](O)[C@H](O)C(C)(C)[C@@H]4CC[C@@]3(C)[C@]1(C)CC2 [MASLINIC ACID METHYL ESTER] | > 50 | – | – | > 50 | – | – | – |
| C#CCOC(=O)[C@]12CCC(C)(C)C[C@H]1C1=CC[C@@H]3[C@@]4(C)C[C@@H](O)[C@H](O)C(C)(C)[C@@H]4CC[C@@]3(C)[C@]1(C)CC2 | > 10 | – | – | > 10 | – | – | – |
| CCNC(=O)[C@]12CCC(C)(C)C[C@H]1C1=CC[C@@H]3[C@@]4(C)C[C@@H](OC(C)=O)[C@H](OC(C)=O)C(C)(C)[C@@H]4CC[C@@]3(C)[C@]1(C)CC2 | > 14 | – | – | > 14 | – | – | – |
| CC1(C)CC[C@]2(C(=O)O)CC[C@]3(C)C(=CC[C@@H]4[C@@]5(C)C[C@@H](OC(=O)CCl)[C@H](OC(=O)CCl)C(C)(C)[C@@H]5CC[C@]43C)[C@@H]2C1 | – | 19.8 | 15.1 | 13.1 | – | – | – |
| CC1(C)CC[C@]2(C(=O)OCc3cccc(Cl)c3)CC[C@]3(C)C(=CC[C@@H]4[C@@]5(C)C[C@@H](O)[C@H](O)C(C)(C)[C@@H]5CC[C@]43C)[C@@H]2C1 | > 10 | – | – | > 10 | – | – | – |

| Structure (SMILES) | Ki ([1]; read-out: Ki) [µM] | Kiuc [2] [µM] | IC50 [3] [µM] | Ki ([3]; read-out: Ki) [µM] | Ki [1] | Ki [3] | IC50 [1] [µM] |
| --- | --- | --- | --- | --- | --- | --- | --- |
| CC1(C)CC[C@]2(C(=O)OCc3ccc(Cl)cc3)CC[C@]3(C)C(=CC[C@@H]4[C@@]5(C)C[C@@H](O)[C@H](O)C(C)(C)[C@@H]5CC[C@]43C)[C@@H]2C1 | > 30 | – | – | > 30 | – | – | – |
| CC1(C)CC[C@]2(C(=O)OCCO)CC[C@]3(C)C(=CC[C@@H]4[C@@]5(C)C[C@@H](O)[C@H](O)C(C)(C)[C@@H]5CC[C@]43C)[C@@H]2C1 | > 100 | – | – | > 100 | – | – | – |
| C=CCCOC(=O)[C@]12CCC(C)(C)C[C@H]1C1=CC[C@@H]3[C@@]4(C)C[C@@H](O)[C@H](O)C(C)(C)[C@@H]4CC[C@@]3(C)[C@]1(C)CC2 | > 10 | 11.5 | 6.25 | 3.31 | – | – | – |
| CC1(C)CC[C@]2(C(=O)OCc3ccc(Br)cc3)CC[C@]3(C)C(=CC[C@@H]4[C@@]5(C)C[C@@H](O)[C@H](O)C(C)(C)[C@@H]5CC[C@]43C)[C@@H]2C1 | > 20 | – | – | > 20 | – | – | – |
| C#CCNC(=O)[C@]12CCC(C)(C)C[C@H]1C1=CC[C@@H]3[C@@]4(C)C[C@@H](O)[C@H](O)C(C)(C)[C@@H]4CC[C@@]3(C)[C@]1(C)CC2 | > 20 | – | – | > 20 | – | – | – |
| CC(=O)O[C@@H]1C[C@]2(C)[C@H]3CC=C4[C@@H]5CC(C)(C)CC[C@]5(C(=O)O)CC[C@@]4(C)[C@]3(C)CC[C@H]2C(C)(C)[C@H]1OC(C)=O | > 10 | – | – | > 10 | – | – | – |
| COC(=O)[C@]12CCC(C)(C)C[C@H]1C1=CC[C@@H]3[C@@]4(C)C[C@@H](O)[C@H](OS(N)(=O)=O)C(C)(C)[C@@H]4CC[C@@]3(C)[C@]1(C)CC2 | > 20 | 38.6 | 21.3 | 20.5 | – | – | – |
| CC(=O)O[C@@H]1C[C@]2(C)[C@H]3CC=C4[C@@H]5CC(C)(C)CC[C@]5(C(=O)NCc5ccccc5)CC[C@@]4(C)[C@]3(C)CC[C@H]2C(C)(C)[C@H]1OC(C)=O | – | 39.4 | 29.4 | 16.2 | – | – | – |
| CC1(C)CC[C@]2(C(=O)OCCCCBr)CC[C@]3(C)C(=CC[C@@H]4[C@@]5(C)C[C@@H](O)[C@H](O)C(C)(C)[C@@H]5CC[C@]43C)[C@@H]2C1 | > 10 | – | – | > 10 | – | – | – |
| COc1ccc(COC(=O)[C@]23CCC(C)(C)C[C@H]2C2=CC[C@@H]4[C@@]5(C)C[C@@H](O)[C@H](O)C(C)(C)[C@@H]5CC[C@@]4(C)[C@]2(C)CC3)cc1 | > 100 | 69.6 | – | 6.49 | – | – | – |
| CC1(C)CC[C@]2(C(=O)OCc3ccccc3)CC[C@]3(C)C(=CC[C@@H]4[C@@]5(C)C[C@@H](O)[C@H](O)C(C)(C)[C@@H]5CC[C@]43C)[C@@H]2C1 [BENZYL MASLINATE] | > 14 | – | – | > 14 | – | – | – |
| COC(=O)[C@]12CCC(C)(C)C[C@H]1C1=CC[C@@H]3[C@@]4(C)C[C@@H](OS(N)(=O)=O)[C@H](O)C(C)(C)[C@@H]4CC[C@@]3(C)[C@]1(C)CC2 | > 40 | – | – | > 40 | – | – | – |
| CCCNC(=O)[C@]12CCC(C)(C)C[C@H]1C1=CC[C@@H]3[C@@]4(C)C[C@@H](OC(C)=O)[C@H](OC(C)=O)C(C)(C)[C@@H]4CC[C@@]3(C)[C@]1(C)CC2 | > 6 | – | – | > 6 | – | – | – |
| C#CCCOC(=O)[C@]12CCC(C)(C)C[C@H]1C1=CC[C@@H]3[C@@]4(C)C[C@@H](O)[C@H](O)C(C)(C)[C@@H]4CC[C@@]3(C)[C@]1(C)CC2 | > 20 | 32.5 | 11.7 | 6.76 | – | – | – |
| CC1(C)CC[C@]2(C(=O)OCCCO)CC[C@]3(C)C(=CC[C@@H]4[C@@]5(C)C[C@@H](O)[C@H](O)C(C)(C)[C@@H]5CC[C@]43C)[C@@H]2C1 | > 10 | 13.7 | 13.8 | 20.1 | – | – | – |
| C=CCOC(=O)[C@]12CCC(C)(C)C[C@H]1C1=CC[C@@H]3[C@@]4(C)C[C@@H](O)[C@H](O)C(C)(C)[C@@H]4CC[C@@]3(C)[C@]1(C)CC2 | > 30 | – | – | > 30 | – | – | – |
| CC1(C)CC[C@]2(C(=O)NCc3ccccc3)CC[C@]3(C)C(=CC[C@@H]4[C@@]5(C)C[C@@H](OC(=O)CCl)[C@H](OC(=O)CCl)C(C)(C)[C@@H]5CC[C@]43C)[C@@H]2C1 | – | – | 20 | 25.1 | – | – | – |
| CC1(C)CC[C@]2(C(N)=O)CC[C@]3(C)C(=CC[C@@H]4[C@@]5(C)C[C@@H](O)[C@H](O)C(C)(C)[C@@H]5CC[C@]43C)[C@@H]2C1 | 18.1 | – | – | > 20 | – | – | 34.1 |
| CCNC(=O)[C@]12CCC(C)(C)C[C@H]1C1=CC[C@@H]3[C@@]4(C)C[C@@H](O)[C@H](O)C(C)(C)[C@@H]4CC[C@@]3(C)[C@]1(C)CC2 | > 20 | – | – | > 20 | – | – | – |
| C#CCNC(=O)[C@]12CCC(C)(C)C[C@H]1C1=CC[C@@H]3[C@@]4(C)C[C@@H](OC(C)=O)[C@H](OC(C)=O)C(C)(C)[C@@H]4CC[C@@]3(C)[C@]1(C)CC2 | > 14 | – | 15.1 | 8.14 | – | – | – |
